What was measured:
[1] = system: MS2 coat protein; experiment: apparent Kd, MS2 coat protein; higher = weaker binding; RNA-MaP array
In short: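 Fluorescently labeled MS2 coat protein, from 1.5 nM to 3 μM, was incubated at room temperature with designed RNAs transcribed on an Illumina sequencing chip from sequenced DNA templates. Times ran from 0.8–1.5 h at the lowest concentrations to 10–20 min at the highest, in Tris-HCl pH 7.5 buffer with KCl, MgCl2, BSA, DTT, tRNA and Tween20, with or without input ligand. Each apparent Kd is the median of per-cluster binding-curve fits, and designs with fewer than 10 measured clusters were excluded.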

[2] = system: MS2 coat protein; experiment: apparent Kd, MS2 coat protein; higher = weaker binding; RNA-MaP array; FMN 200 µM where present
In short: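 Designs were transcribed by stalled E. coli RNA polymerase on Illumina sequencing-chip clusters. They were titrated with SNAP-549-labelled MS2 coat protein from 0.7 or 1.5 nM, doubling to 3 µM, in 100 mM Tris-HCl pH 7.5, 80 mM KCl, 4 mM MgCl2, BSA, DTT, yeast tRNA and Tween-20, without and then with constant ligand. The apparent Kd is the median of filtered per-cluster fits after normalisation of green signal to red-channel RNA signal and control-cluster median Fmax.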

[3] = designed as: OFF switch for flavin mononucleotide, no ligand
[4] = ligand present: flavin mononucleotide, designed as: OFF switch for flavin mononucleotide
[5] = designed as: ON switch for flavin mononucleotide, no ligand
[6] = ligand present: flavin mononucleotide, designed as: ON switch for flavin mononucleotide
[7] = designed as: OFF switch for theophylline, no ligand
[8] = ligand present: theophylline, designed as: OFF switch for theophylline

| Sequence | apparent Kd [1, 3] [nM] | apparent Kd [1, 4] [nM] | apparent Kd [1, 5] [nM] | apparent Kd [1, 6] [nM] | further results |
| --- | --- | --- | --- | --- | --- |
| AUAAAAGACAUGAGGAUCACCCAUGUAGCUCCUCGGUCUUCGAGAAGGUUCUUGCCCAGAGCGUGAAAGGAUAUCGCAUAUAUC | 353 | 448 | – | – | – |
| AAAGCAGUAGGAUAUACAGUCAUCCGACAGAUAGCGUAAAGACAUGAGGAUCACCCAUGUAGAAGGACUGUAAA | 6.35 | 6.28 | – | – | – |
| UAAAGGUUCCAGAAGGCCACGACUCGAUCCUGUGGAGGAUAUGGGACAUGAGGAUCACCCAUGUCUGGUGGAUUACAUCCCACA | – | – | 20.4 | 32.2 | – |
| AUUCCACAUGAGGAUCACCCAUGUUCUGCUCUGCAUGGAAACAGAAGGAUUCGCGUCAGGUCGAAAUAGGAUAUGUUGUCAAAG | 33.6 | 28.5 | – | – | – |
| CACGCGGAGUUAGGAUAUAACGAUUGUCAGCCGUUAGAAGGAACCCAUCGCAAAUCUACGUCUAACAUGAGGAUCACCCAUGUU | – | – | 6.85 | 5.7 | – |
| ACAAGCCGAGGAUAUACAAGAAAGGCAAGACUGAUAAGAUAACAUGAGGAUCACCCAUGUAGAAGGCGGAAUAC | 10.4 | 14.1 | – | – | – |
| GAUACAUGAGGAUCACCCAUGUGGGAAAUUCAUCUCAUUAAGAAGGAUAUGCAUCUAAAACUGGAGCAGAAGGUCUGUAUCCCG | 87 | 55.9 | – | – | – |
| UGGGAACGAGGAUAUACAUGAGGAUCACCCAUGUUCAAGAUUCGGGUAUAAUGCCUCAGUAGAAGGCGUAAGCA | 107 | 108 | – | – | – |
| UGGAAUGUGCAAGGAUAUUGGCGGUGUGGAAUAGAAUCACUCGAACAUGAGGAUCACCCAUGUUGCAAGAAGGUGCGGGAACGA | 38.2 | 33.5 | – | – | – |
| AUACGAGCCAAGAAGGAGGGAGAUCCUGCAGUCCUAGGAUAUUGGCCACAAUCGGCGGACGACAUGAGGAUCACCCAUGUCCCG | – | – | 41.8 | 16 | – |
| CGUCCACAUGAGGAUCACCCAUGUACACGCGAUCAAGGAUAUCGCGAUAACACAAUAGUGCGAGAAGGUGAUGUAC | – | – | 148 | 79.6 | – |
| AUUACAGACUACGGCGAUACAUGAGGAUCACCCAUGUCGAGUUAGGAUAUGCAACAAUACGGCCUGCAGAAGGAACCAAGAGGG | 35.1 | 32.3 | – | – | – |
| CGCUAAGAGCGGCACCUCCACAUGAGGAUCACCCAUGUUUGAAGAAGGCCAAUUUACGUAAGACUGGAGGAUAUUCAGGAGAGU | – | – | 10.1 | 5.9 | – |
| AUGUAGUGCGAGAAGGACUCCCUCUUACACAUGAGGAUCACCCAUGUGCCCUCAAGCUAGACCGAGUAGGAUAUCGACCGCGCC | 60 | 43.6 | – | – | – |
| UCAAGUGAACCAUGGAAACAUUCAAUAGAUACCAGCAUUAAAACCUGCCCUUGGCAGCUAUGAACAUGAGGAUCACCCAUGUGAA | – | – | – | – | apparent Kd [1, 7]: 18.5 nM; apparent Kd [1, 8]: 71.4 nM |
| AUCGCGACCCAGAAGGGAAGUCGGUGAAGCGGUUCAGGAUAUGGGCAGAGGACAUGAGGAUCACCCAUGUGCAUGUAUUCGGCA | – | – | 17.2 | 13.7 | – |
| AUGUGAGGACAUGAGGAUCACCCAUGUCGGGAACCUCUCGCAGAGGAUAUUCGAGAAGCAACGUUGAAGAAGGCUGGCGAAACC | 18.1 | 13.7 | – | – | – |
| CCGACCCAAGGAUAUACAUGAGGAUCACCCAUGUAUAAAAUAUACCAAGGUAAAAUAUGUAGAAGGAGGAUAUG | 6.54 | 6.17 | – | – | – |
| CCUCAGCAAUUGGAUACCAGUACAUCGUAAGACAUGAGGAUCACCCAUGUGGGCUUGACAUACCCUUGGCAGCCAUCCUUGAUCC | – | – | – | – | apparent Kd ([1]; designed as: ON switch for theophylline, no ligand): 234 nM; apparent Kd ([1]; ligand present: theophylline, designed as: ON switch for theophylline): 252 nM |
| AAUGGAGUCGAGAAGGCAGCGACCCACUAAACCUGAGGAUAUCGUCUCCGAAAAUGGGUGGGUGUACAUGAGGAUCACCCAUGU | 95.2 | 122 | – | – | – |
| ACCCUGUGAGGAUAUUAUUAGCUCGGCCAUAAUAAGGAUAGUAAGAAGGCACAUGAGGAUCACCCAUGUAUCCU | 21.8 | 19.2 | – | – | – |
| GGAUACAGGAUAGGAUAUUCUGGGCCUUACAUGAGGAUCACCCAUGUGGAUUUUAUAUAUAGCCGGAAGAAGGAUCAACAGGUG | 11.8 | 9.21 | – | – | – |
| CCAAUGCAAGGAUAUACAAAAGACUCACUAAAUAGAACAAAACAUGAGGAUCACCCAUGUAGAAGGUGCUGAAC | 12.3 | 13.6 | – | – | – |

| Sequence | apparent Kd [1, 3] [nM] | apparent Kd [1, 4] [nM] | apparent Kd [1, 5] [nM] | apparent Kd [1, 6] [nM] | further results |
| --- | --- | --- | --- | --- | --- |
| UAGACUCAGUAGAAGGAUGAUAUUACGAUAUAACGUGACAUGAGGAUCACCCAUGUCUUCUGGUCAUAGGAUAUACGCGAAAUG | – | – | 45.6 | 21.3 | – |
| UGCCUAUACCGAGGAUAUUACGUCAGAUGUGUGUAAGAAGGCGGGUUCCGAUCAACAUGAGGAUCACCCAUGUAUCUUUACGGC | – | – | 24.5 | 8.72 | – |
| GACAUGAGGAUCACCCAUGUAUGUGGGACUGCGCAUUGAUACUAGGAUAUCUGCCCAGACGUGUGAGAGAAGGAGUACGGUAAA | – | – | 74.7 | 56 | – |
| ACUCCCGCAGAAGGAUAUCCUGACUGAACGAUCGACAUGAGGAUCACCCAUGUGUCUCCGUCGAGGGAGAAGGUCUGCUGUGAC | – | – | 18.7 | 7.98 | – |
| GACAACCACAUGAGGAUCACCCAUGUUUACAUACACAAGGGAAGAAGGGAACCUAAAGGAUCAAAUCAGGAUAUUCGUAUUGUA | – | – | 27 | 19.5 | – |
| UAGAGCGGCAACAUGAGGAUCACCCAUGUGGGCGAUGAGGCUCAGGAUAUACACCACCGCUGGACGUAGAAGGGAGACUCGCCG | 41.1 | 20.1 | – | – | – |
| CAUCGGGCGGUAAAUGGCGGGUACGGUGAUACCAGUUUUUGAUUUAACCCUUGGCAGCACUAUACAUGAGGAUCACCCAUGUAAU | – | – | – | – | apparent Kd [1, 7]: 17.9 nM; apparent Kd [1, 8]: 30 nM |
| UACAUGAGGAUCACCCAUGUCAAUUGUAGAUCGCUCAACGGCAGAAGGCGCAACCCGAUCGGGAGCGAGGAUAUGCCUCGUUAA | 26.5 | 27.1 | – | – | – |
| GUCCUUAUAACAUGAGGAUCACCCAUGUAAUUCAAUCUGCGAGAGGAUAUGUCUGAGCAUCCCACACAGAAGGCUCCGGAACAG | 22.8 | 20.1 | – | – | – |
| AUUAUGCAGUGAGAGGAUAUCAUCGAUAAGACAUGAGGAUCACCCAUGUGUGUCAGGGUUACACAUGAGAAGGCUCACCAAACUUU | – | – | 7.28 | 7.49 | – |
| UGGUCAGAUGUAAGGAUAUUCGCUCUAAUUUCUCAGAAGAAGGUACAUGAGGAUCACCCAUGUAAUAAAGAAAA | 9.38 | 19.6 | – | – | – |
| AACAUGAGGAUCACCCAUGUACACUCAAUUCGGUAUCGCUGCAAGGAUAUUCGCGUUGGAUACAUGAAGAAGGUGCCCGUACCG | – | – | 92 | 12.5 | – |
| CGUGGGUGUGAGCCACAUGAGGAUCACCCAUGUCACAACGUGAGAAGGAACAGGCCCUGUGUCGGUUAGGAUAUCAAACCCUUA | 142 | 27.3 | – | – | – |
| GAUUUUAGUGAAGGAUAUACAAACAACAUGAGGAUCACCCAUGUCUGGAAUGAUCGCAGGGCCCGGUAGAAGGUCAUCAGAAAG | 31.1 | 24 | – | – | – |
| UUACGGCAAGGAUAUACAUGAGGAUCACCCAUGUACUCUUUAUAAAUUAGUCAGCAUGGUAGAAGGUGCCGCUA | 9.04 | 11 | – | – | – |
| ACCAUGUGACAGGAUAUGUUUCUCUCAAUAAACACAGAAGGGUCUACAUGAGGAUCACCCAUGUGUAUUCUACC | 72.6 | 64.3 | – | – | – |
| CGUAUAGCAGGAUAUUGCAGCCGGCACAUGAGGAUCACCCAUGUCGAUGGUCCGCCAUAGCAAGAAGGGCUAGUAG | 85.7 | 57.1 | – | – | – |
| ACCAUGUAAGGAUAUCACAAGUUGAGUAGUUCGUUUGGGUGUGAGAAGGUACAUGAGGAUCACCCAUGUUCUGG | 154 | 237 | – | – | – |
| AACUAAAACGAUAGUCGACAUGAGGAUCACCCAUGUACAAAACAGGAUAUAAGAUUACCGGUGUGUAAGAAGGGUUUGCUAUCA | – | – | 15.2 | 12.6 | – |
| CAUCCAACACAAGGAUAUUGGACGUUUUUCAGCGCACAUGAGGAUCACCCAUGUACAAGGGAGUACAAGAAGGUGUUUUGGAUC | – | – | 27.1 | 9.49 | – |
| CUAUAUAAUACCUCAUGUACAUGAGGAUCACCCAUGUUAACUAAGGAUAUAUUUAUAUUAAUAAAGUAGAAGGUAGUACUAUUU | – | – | – | – | apparent Kd [2, 3]: 23.4 nM; apparent Kd [2, 4]: 18.8 nM |
| GUACAUGAGCAGAAGGGCAUUUAAUUACAUUUUUAUGUUUAUCAGAUAUGCAGGAUAUGUUAAACAUGAGGAUCACCCAUGUAC | – | – | – | – | apparent Kd [2, 5]: 196 nM; apparent Kd [2, 6]: 42.6 nM |

Reference: the EternaBench riboswitch data
